Measured values from ChEMBL document CHEMBL1123710, “Molecular structure of the dihydropyridazinone cardiotonic 1,3-dihydro-3,3-dimethyl-5-(1,4,5,6-tetrahydro-6-oxo-pyridazinyl)- 2H-indol-2-one, a potent inhibitor of cyclic AMP phosphodiesterase” (1987).

Experiments:
[1] = test system: Canis familiaris; assay: Percent increase in heart rate (HR) in anesthetized dogs was determined; assay type: functional, Canis lupus familiaris
[2] = test system: Canis familiaris; assay: Myocardial contractility was determined after intravenous administration in phenobarbital anesthetized dogs (n=4).; assay type: functional; settings: Canis lupus familiaris, Myocardium
How it was run: (§1)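 Dogs under anesthesia; Walton-Brodie strain-gauge arch sutured to right ventricle, tension set at 50 g. Increasing iv doses via femoral vein at 5-min intervals, peak responses recorded; vehicle injections tested. Inotropic ED50 by linear regression, mean ± SEM. Preload/afterload independence confirmed with dextran bolus and aortic compression.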

[3] = test system: Canis familiaris; assay: Percent decrease in mean arterial blood pressure (MAP) was determined in anesthetized dogs; assay type: functional, Canis lupus familiaris
How it was run: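 Femoral arterial pressure in anesthetized dogs via heparin-filled catheter and pressure transducer; baseline MAP 99 ± 3 mmHg. Escalating iv doses via femoral vein every 5 min, peak responses taken. Value is percent change in mean arterial pressure at the inotropic ED50 dose.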

[4] = test system: Canis familiaris; assay: Myocardial contractility was determined after intravenous administration in phenobarbital-anesthetized dogs (n=4).; assay type: functional; settings: Canis lupus familiaris, Myocardium; how it was run: as §1
[5] = test system: Canis familiaris; assay: Myocardial contractility was determined after intravenous administration in phenobarbital-anesthetized dogs; assay type: functional; settings: Canis lupus familiaris, Myocardium; how it was run: as §1

Compound	Increase [1] [%]	ED50 [2] [µg/kg]	Decrease [3] [%]	ED50 [4] [µg/kg]	ED50 [5] [µg/kg]
Cc1cc(O)nnc1-c1ccc2c(c1)C(C)(C)C(=O)N2	15	32.6	20		
CC1(C)C(=O)Nc2ccc(C3=NNC(=O)CC3)cc21 [INDOLIDAN]	12		15	6.8	
CC1CC(=O)NN=C1c1ccc2c(c1)C(C)(C)C(=O)N2 (configuration not stated)	20		31	3.6	
CC1(C)C(=O)Nc2ccc(-c3ccc(O)nn3)cc21	24		18		7.4
